Reference: ChEMBL document CHEMBL2331117 (J Med Chem, 2013)
Activity calls are given as the source filed them. The calls are words filed in the database; no cut-off is given here.

Columns and labels:
[1] = AUC (0 to infinity) in cynomolgus monkey at 3 mg/kg, po; format: ADME, organism-based, Macaca fascicularis; design: dose 3 mg/kg, route oral, time infinity; details: plasma
Method in brief: (§1)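 Single-dose PK: female athymic nude mice (10 mg/kg), female CD rats and male beagle dogs (3 mg/kg), male cynomolgus monkeys (3 mg/kg), given iv and by oral gavage. Solution in EPW (5% ethanol/45% PEG400/water), with 1:2 HCl (m/m) for mouse, rat and dog and 1:1.5 HCl (m/m) for monkey. Plasma levels followed over 24 h.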

[2] = Plasma concentration in athymic mouse plasma xenografted with human MCF7 cells at 100 mg/kg, po after 16 hrs; format: ADME, organism-based; design: dose 100 mg/kg, route oral
Method in brief: (§2)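 MCF-7 cells (5 × 10^6, in 50% cold HBSS/50% growth-factor-reduced matrigel) were implanted subcutaneously in the hindflank of 5–8 week old female nude mice. At 40–150 mg tumour size, mice received a single oral dose of 100 mg/kg, and plasma was sampled at the listed times after dosing.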

[3] = Cmax in CD rat at 3 mg/kg, po; format: ADME, organism-based; design: dose 3 mg/kg, route oral; details: in vivo; method in brief: as §1
[4] = molecular target: Proto-oncogene tyrosine-protein kinase Src (Homo sapiens, UniProt P12931); assay: Inhibition of SRC (unknown origin)
Chain of Proto-oncogene tyrosine-protein kinase Src (P12931 2-536 limits assumed): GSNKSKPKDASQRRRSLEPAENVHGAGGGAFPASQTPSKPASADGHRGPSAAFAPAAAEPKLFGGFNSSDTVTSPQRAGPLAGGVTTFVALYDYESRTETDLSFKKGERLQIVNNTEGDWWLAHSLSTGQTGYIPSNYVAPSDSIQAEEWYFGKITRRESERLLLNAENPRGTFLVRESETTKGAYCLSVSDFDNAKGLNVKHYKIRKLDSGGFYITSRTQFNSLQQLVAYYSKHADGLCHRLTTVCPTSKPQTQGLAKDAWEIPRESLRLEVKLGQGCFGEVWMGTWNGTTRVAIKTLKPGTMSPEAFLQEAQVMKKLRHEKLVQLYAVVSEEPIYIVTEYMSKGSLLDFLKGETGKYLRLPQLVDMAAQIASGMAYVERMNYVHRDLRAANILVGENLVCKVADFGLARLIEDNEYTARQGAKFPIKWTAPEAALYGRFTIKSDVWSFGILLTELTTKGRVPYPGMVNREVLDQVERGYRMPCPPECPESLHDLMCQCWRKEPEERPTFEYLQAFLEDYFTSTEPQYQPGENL

[5] = molecular target: RAF proto-oncogene serine/threonine-protein kinase (Homo sapiens, UniProt P04049); assay: Inhibition of cRAF (unknown origin)
Chain of RAF proto-oncogene serine/threonine-protein kinase (P04049 whole entry): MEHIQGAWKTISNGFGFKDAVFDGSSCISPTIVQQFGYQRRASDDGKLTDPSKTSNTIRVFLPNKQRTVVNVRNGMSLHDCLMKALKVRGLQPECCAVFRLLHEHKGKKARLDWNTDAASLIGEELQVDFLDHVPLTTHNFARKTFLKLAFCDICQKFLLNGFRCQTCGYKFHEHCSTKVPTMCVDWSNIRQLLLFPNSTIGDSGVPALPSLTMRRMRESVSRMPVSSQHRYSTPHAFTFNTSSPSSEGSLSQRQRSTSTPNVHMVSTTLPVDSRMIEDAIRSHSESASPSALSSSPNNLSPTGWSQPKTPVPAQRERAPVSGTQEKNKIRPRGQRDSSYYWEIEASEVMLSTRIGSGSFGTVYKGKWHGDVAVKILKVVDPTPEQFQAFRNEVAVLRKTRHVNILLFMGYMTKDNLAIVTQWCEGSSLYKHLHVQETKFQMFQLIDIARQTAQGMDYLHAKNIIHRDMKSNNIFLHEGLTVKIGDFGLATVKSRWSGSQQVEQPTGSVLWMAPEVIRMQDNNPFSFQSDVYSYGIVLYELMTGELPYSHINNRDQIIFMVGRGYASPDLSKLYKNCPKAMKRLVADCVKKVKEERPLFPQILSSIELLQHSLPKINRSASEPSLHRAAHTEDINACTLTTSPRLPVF

[6] = molecular target: Cytochrome P450 3A4 (Homo sapiens, UniProt P08684); assay: Induction of CYP3A4 (unknown origin); format: ADME
Chain of Cytochrome P450 3A4 (P08684 whole entry): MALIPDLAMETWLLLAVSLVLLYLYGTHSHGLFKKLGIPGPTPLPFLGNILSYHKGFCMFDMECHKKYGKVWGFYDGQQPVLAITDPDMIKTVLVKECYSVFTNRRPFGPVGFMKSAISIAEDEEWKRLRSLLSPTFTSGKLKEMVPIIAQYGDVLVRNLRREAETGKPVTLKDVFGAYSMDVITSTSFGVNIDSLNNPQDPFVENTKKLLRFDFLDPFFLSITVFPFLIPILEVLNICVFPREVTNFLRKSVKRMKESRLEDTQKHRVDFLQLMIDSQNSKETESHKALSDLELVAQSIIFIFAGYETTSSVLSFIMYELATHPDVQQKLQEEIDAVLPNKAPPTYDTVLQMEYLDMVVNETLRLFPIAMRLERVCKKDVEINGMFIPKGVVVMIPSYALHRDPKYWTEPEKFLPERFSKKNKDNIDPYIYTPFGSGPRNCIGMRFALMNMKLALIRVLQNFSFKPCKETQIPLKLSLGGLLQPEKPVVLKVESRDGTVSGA

[7] = test system: Mus musculus; assay: In vivo inhibition of mTORC1-mediated phosphorylation of pS6 at (serine 240/244) in human MCF7 cells xenografted into athymic nude mouse at 100 mg/kg, po after 24 hrs by Western blotting analysis relative to control; format: functional; details: MCF7, 24 h
Method in brief: (§3)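 MCF-7 cells (DMEM, 10% FBS) were implanted subcutaneously at 5 × 10^6 cells in 50% cold HBSS/50% growth-factor-reduced matrigel into the hindflank of 5−8 week old female nude mice. At tumor size 40−150 mg, mice received a single oral dose of 100 mg/kg. Tumor lysates were pooled per group. Phospho-AKT (S473, T308), p70S6K (T389), S6 (S240/244) and 4E-BP1 (T37/46) were measured by Western blot normalized to α-tubulin.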

[8] = Half life in athymic nude mouse at 10 mg/kg, iv; format: ADME, organism-based; design: dose 10 mg/kg, route intravenous; details: in vivo; method in brief: as §1
[9] = Plasma concentration in athymic mouse plasma xenografted with human MCF7 cells at 100 mg/kg, po after 1 hr; format: ADME, organism-based; design: dose 100 mg/kg, route oral; method in brief: as §2
[10] = AUC (0 to infinity) in CD rat at 3 mg/kg, iv; format: ADME, organism-based; design: time infinity, dose 3 mg/kg, route intravenous; details: plasma; method in brief: as §1
[11] = Cmax in cynomolgus monkey at 3 mg/kg, po; format: ADME, organism-based, Macaca fascicularis; design: dose 3 mg/kg, route oral; details: in vivo; method in brief: as §1
[12] = test system: Plasma; assay: Plasma concentration in athymic mouse plasma xenografted with human MCF7 cells at 100 mg/kg, po after 32 hrs; format: ADME, organism-based; design: dose 100 mg/kg, route oral; details: in vivo, BLD = below limit of detection; method in brief: as §2
[13] = AUC (0 to infinity) in Beagle dog at 3 mg/kg, po; format: ADME, organism-based, Canis lupus familiaris; design: time infinity, dose 3 mg/kg, route oral; details: plasma; method in brief: as §1
[14] = molecular target: Cell division cycle 7-related protein kinase (Homo sapiens, UniProt O00311); assay: Inhibition of CDC7 (unknown origin)
Chain of Cell division cycle 7-related protein kinase (O00311 whole entry): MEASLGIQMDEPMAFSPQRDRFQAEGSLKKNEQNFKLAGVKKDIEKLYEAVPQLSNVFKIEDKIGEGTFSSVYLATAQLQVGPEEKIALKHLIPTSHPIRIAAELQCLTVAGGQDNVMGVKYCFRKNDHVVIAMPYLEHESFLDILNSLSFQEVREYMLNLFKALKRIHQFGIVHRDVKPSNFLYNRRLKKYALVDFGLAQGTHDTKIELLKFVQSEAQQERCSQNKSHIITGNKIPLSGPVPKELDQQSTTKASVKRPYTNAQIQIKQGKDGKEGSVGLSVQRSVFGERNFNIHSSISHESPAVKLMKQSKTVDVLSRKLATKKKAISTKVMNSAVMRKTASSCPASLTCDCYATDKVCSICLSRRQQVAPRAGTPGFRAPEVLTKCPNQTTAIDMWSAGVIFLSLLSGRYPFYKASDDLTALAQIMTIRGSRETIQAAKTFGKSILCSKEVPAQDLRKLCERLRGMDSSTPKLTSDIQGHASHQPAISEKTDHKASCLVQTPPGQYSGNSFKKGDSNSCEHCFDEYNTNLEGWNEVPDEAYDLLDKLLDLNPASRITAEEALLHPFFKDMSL

[15] = Cmax in cynomolgus monkey at 3 mg/kg, iv; format: ADME, organism-based, Macaca fascicularis; design: dose 3 mg/kg, route intravenous; details: in vivo; method in brief: as §1
[16] = molecular target: Serine/threonine-protein kinase mTOR (Rattus norvegicus) (UniProt P42346); assay: Reversible inhibition of mTOR (unknown origin) assessed as enzyme recovery measured after dilution in presence of ATP relative to untreated control; details: Homo sapiens
[17] = Plasma protein binding in mouse at 5 uM; format: ADME, cell-free; details: read-out: PPB (converted)
[18] = molecular target: Hepatocyte growth factor receptor (Homo sapiens, UniProt P08581); assay: Inhibition of MET (unknown origin)
Chain of Hepatocyte growth factor receptor (P08581 whole entry): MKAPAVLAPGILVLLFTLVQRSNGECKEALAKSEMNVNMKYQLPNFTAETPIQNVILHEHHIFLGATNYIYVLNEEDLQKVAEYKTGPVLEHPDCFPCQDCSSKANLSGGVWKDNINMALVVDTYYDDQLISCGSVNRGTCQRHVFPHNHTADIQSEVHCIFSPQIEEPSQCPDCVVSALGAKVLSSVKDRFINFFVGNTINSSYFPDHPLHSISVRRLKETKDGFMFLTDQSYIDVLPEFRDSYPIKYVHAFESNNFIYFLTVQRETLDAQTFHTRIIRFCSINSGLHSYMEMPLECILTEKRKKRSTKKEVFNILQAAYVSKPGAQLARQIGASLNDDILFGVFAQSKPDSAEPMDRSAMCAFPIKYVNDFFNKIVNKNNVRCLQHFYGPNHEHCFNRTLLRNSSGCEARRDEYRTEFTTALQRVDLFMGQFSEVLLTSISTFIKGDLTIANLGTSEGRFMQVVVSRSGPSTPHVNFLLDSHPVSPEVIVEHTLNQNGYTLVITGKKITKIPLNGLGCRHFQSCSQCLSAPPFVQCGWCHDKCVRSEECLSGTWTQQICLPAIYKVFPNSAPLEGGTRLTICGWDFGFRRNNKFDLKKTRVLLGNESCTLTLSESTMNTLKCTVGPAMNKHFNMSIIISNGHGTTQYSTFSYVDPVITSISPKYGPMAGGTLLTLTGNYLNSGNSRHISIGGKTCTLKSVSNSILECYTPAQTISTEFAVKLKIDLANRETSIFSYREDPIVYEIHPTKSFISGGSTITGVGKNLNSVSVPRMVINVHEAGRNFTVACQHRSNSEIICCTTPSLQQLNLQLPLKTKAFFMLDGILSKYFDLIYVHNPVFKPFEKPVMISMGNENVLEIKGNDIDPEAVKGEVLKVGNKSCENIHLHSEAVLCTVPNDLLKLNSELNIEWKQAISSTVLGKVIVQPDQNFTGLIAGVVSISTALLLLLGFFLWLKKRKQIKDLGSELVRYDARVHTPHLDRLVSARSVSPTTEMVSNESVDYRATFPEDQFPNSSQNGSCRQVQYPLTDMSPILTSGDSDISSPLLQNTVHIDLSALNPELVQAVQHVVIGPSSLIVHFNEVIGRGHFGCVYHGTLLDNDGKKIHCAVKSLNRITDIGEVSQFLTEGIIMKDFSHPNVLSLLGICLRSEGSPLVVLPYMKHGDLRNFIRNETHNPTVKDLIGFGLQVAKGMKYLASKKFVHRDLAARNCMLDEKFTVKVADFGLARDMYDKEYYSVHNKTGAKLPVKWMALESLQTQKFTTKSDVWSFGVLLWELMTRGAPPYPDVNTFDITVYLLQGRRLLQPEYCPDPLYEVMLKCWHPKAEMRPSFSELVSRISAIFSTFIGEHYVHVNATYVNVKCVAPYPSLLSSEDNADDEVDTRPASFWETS

[19] = molecular target: Vascular endothelial growth factor receptor 1 (Homo sapiens, UniProt P17948); assay: Inhibition of FLT1 (unknown origin)
Chain of Vascular endothelial growth factor receptor 1 (P17948 whole entry): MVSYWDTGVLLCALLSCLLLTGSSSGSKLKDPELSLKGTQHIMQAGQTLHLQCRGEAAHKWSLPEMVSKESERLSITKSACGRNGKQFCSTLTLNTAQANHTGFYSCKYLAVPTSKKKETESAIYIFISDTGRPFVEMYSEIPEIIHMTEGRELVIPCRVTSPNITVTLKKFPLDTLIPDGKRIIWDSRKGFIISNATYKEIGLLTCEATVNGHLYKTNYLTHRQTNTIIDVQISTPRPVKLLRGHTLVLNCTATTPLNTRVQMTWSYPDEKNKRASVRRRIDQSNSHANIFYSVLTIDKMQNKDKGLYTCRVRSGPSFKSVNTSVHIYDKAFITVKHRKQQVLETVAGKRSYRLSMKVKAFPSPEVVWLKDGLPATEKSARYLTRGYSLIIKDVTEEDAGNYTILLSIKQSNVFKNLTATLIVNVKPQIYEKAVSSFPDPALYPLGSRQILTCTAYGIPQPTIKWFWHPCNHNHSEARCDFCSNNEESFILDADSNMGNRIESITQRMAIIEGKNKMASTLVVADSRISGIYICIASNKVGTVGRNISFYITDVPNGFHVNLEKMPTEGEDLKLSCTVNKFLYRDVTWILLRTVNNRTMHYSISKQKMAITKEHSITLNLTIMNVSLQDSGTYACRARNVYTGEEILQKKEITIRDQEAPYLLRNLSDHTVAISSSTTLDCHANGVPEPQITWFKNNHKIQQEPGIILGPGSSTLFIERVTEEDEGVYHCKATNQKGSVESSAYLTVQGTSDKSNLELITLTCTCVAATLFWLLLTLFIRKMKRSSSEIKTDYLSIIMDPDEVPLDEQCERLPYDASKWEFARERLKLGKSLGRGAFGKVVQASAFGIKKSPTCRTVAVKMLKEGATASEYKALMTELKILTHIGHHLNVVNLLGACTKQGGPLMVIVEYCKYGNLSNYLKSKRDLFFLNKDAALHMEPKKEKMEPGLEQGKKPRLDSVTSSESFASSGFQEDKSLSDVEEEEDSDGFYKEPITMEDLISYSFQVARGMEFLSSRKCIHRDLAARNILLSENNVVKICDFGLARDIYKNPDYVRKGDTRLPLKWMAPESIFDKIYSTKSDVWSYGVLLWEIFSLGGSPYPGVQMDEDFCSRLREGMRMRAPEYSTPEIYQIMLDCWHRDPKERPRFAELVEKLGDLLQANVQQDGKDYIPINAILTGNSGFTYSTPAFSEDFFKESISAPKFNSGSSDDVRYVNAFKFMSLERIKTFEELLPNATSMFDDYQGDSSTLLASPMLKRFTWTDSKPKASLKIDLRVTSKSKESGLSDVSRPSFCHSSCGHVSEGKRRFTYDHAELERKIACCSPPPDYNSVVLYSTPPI

[20] = test system: Mus musculus; assay: In vivo inhibition of mTORC1-mediated phosphorylation of pS6 at (serine 240/244) in human MCF7 cells xenografted into athymic nude mouse at 100 mg/kg, po after 32 hrs by Western blotting analysis relative to control; format: functional; details: MCF7, 32 h; method in brief: as §3
[21] = molecular target: Mast/stem cell growth factor receptor Kit (Homo sapiens, UniProt P10721); assay: Inhibition of KIT (unknown origin)
[22] = test system: Mus musculus; assay: Inhibition of mTORC2-mediated phosphorylation of AKT at serine 473 in human PC3 cells xenografted into athymic nude mouse at 100 mg/kg, po after 1 hr by Western blotting analysis relative to control; format: functional; details: PC-3, 1 h
Method in brief: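 PC-3 cells (3 × 10^6, in ice-cold HBSS) were implanted subcutaneously in the hindflank of 5–8 week old male nude mice. At 200–500 mg tumour size, mice received a single oral dose. Tumours were collected at set times after dosing, homogenised and pooled per group (n=5). pAKT S473 was measured by Western blot and normalised to α-tubulin.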

[23] = test system: Mus musculus; assay: In vivo inhibition of mTORC1-mediated phosphorylation of 4EBP1 at ([…]) in human PC3 cells xenografted into athymic nude mouse at 100 mg/kg, po after 8 hrs by Western blotting analysis relative to control; format: functional; details: PC-3, 8 h
Method in brief: (§4)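 PC-3 cells grown in DMEM with 20% FBS were implanted subcutaneously at 3 × 10^6 cells in ice-cold HBSS into the hindflank of 5−8 week old male nude mice. At tumor size 200−500 mg, mice received a single oral dose of 100 mg/kg. Plasma and tumors were collected at 1, 4, 8, 16, 24 and 32 h. Tumor lysates from each group (n = 5) were pooled. Phospho-proteins were quantified by Western blot and normalized to α-tubulin.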

[24] = Half life in CD rat at 3 mg/kg, iv; format: ADME, organism-based; design: dose 3 mg/kg, route intravenous; details: in vivo; method in brief: as §1
[25] = test system: Mus musculus; assay: In vivo inhibition of mTORC1-mediated phosphorylation of pS6 at (serine 240/244) in human PC3 cells xenografted into athymic nude mouse at 100 mg/kg, po after 24 hrs by Western blotting analysis relative to control; format: functional; details: PC-3, 24 h; method in brief: as §4
[26] = Volume of distribution at steady state in athymic nude mouse at 10 mg/kg, iv; format: ADME, organism-based; design: dose 10 mg/kg, route intravenous; details: in vivo, read-out: Vdss
[27] = test system: Mus musculus; assay: In vivo inhibition of mTOR1-mediated phosphorylation of p70S6K at […] in human MCF7 cells xenografted into athymic nude mouse at 100 mg/kg, po after 8 hrs by Western blotting analysis relative to control; format: functional; details: MCF7, 8 h
[28] = test system: Mus musculus; assay: In vivo inhibition of mTORC2-mediated phosphorylation of AKT at serine 473 in human MCF7 cells xenografted into athymic nude mouse at 100 mg/kg, po after 4 hrs by Western blotting analysis relative to control; format: functional; details: MCF7, 4 h; method in brief: as §3
[29] = molecular target: DNA-dependent protein kinase catalytic subunit (Homo sapiens, UniProt P78527); assay: Inhibition of DNA-PK (unknown origin)

AUC(0-inf) [1]: 0.7 µM·h
concentration at 16 h [2]: 2080 nM
Cmax [3]: 707 nM
IC50 [4]: > 3.5 µM
IC50 [5]: > 3.5 µM
Activity [6]: 50 µM
half-life [8]: 81 min
concentration at 1 h [9]: 34400 nM
AUC(0-inf) [10]: 3.72 µM·h
Cmax [11]: 250 nM
Cp [12]: BLD
AUC(0-inf) [13]: 7.66 µM·h
IC50 [14]: > 3.5 µM
Cmax [15]: 950 nM
inhibition [16]: inactive
fraction unbound at 5 µM [17]: 0.16
IC50 [18]: > 3.5 µM
IC50 [19]: > 3.5 µM
IC50 [21]: > 3.5 µM
half-life [24]: 27 min
Vd [26]: 1.96 L/kg
IC50 [29]: 8.83 µM
Compound: Cc1c(C(=O)N2CCOc3ccc(-c4ccc(N)nc4)cc3C2)ccc(S(C)(=O)=O)c1F
inhibition in vivo at 100 mg/kg [7]: -24%
inhibition in vivo at 100 mg/kg [20]: -3%
inhibition in vivo at 100 mg/kg [22]: 88%
inhibition in vivo at 100 mg/kg [23]: 92%
inhibition in vivo at 100 mg/kg [25]: 8%
inhibition in vivo at 100 mg/kg [27]: 81%
inhibition in vivo at 100 mg/kg [28]: 87%
